Bioassay records deposited in PubChem BioAssay by several laboratories.
IEC-6 cytotox: counter-screen for KLF5 inhibitors: cytotoxicity in IEC-6 cells; IEC-6 cytotoxicity, luminescence viability; inhibition, % at 5 µM; 290,000 compounds, 0.78% hits; AID 1825; in the data active = inhibition above about 22%;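 also: 0% = plate median of test compound wells and 100% = cytotoxic reference compound wells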
APP 5UTR inh: APP translation inhibition; 190,000 compounds, 0.82% hits; AID 1285; SH-SY5Y APP 5'UTR-luciferase reporter, luminescence; inhibition, % at 2 µM;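 active = inhibition above a set limit, derived from the sample mean plus 3 SD, cut at about 45% in these data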
bCat nuc transl: alters nuclear translocation of beta-catenin in HeLa cells; AID 1665; 190,000 compounds, 0.3% hits; immunofluorescence imaging; nuclear translocation activity, % at 5 µM;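 active = nuclear translocation activity above 50% at 5 µM, with a well cell count of 50 or more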;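 also: per-cell ratio of nuclear to cytoplasmic median beta-catenin stain intensity; plate controls were DMSO negative control for no effect and GSK-3 inhibitor IX positive control for full effect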
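Assay system: human HeLa cells, native beta-catenin; doses: 5 µM primary, 0.02–20 µM confirmation; incubation: compound treatment 24 h, 37°C, 5% CO2; technique: fluorescence imaging of beta-catenin antibody stain plus DAPI; measure: % activation, nuclear-to-cytoplasmic median beta-catenin signal ratio per cell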
MT stabilize HCS: microtubule stabilization, imaging screen | % tubulin-high responders, % at 10 µM | HeLa tubulin immunostaining HCS, 24 h; share of cells brighter than vehicle mean+2SD | 200,000 compounds, 0.83% hits | AID 2205;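 active = plate Z-score above 3 for both tubulin-high and condensed-nucleus cell shares, with cell loss under 80%, at 10 µM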;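 also: anti alpha tubulin signal scored within the nucleus-defined area of each cell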
Ba/F3 V617F tox: lowers viability of Ba/F3 cells expressing EpoR and JAK2V617F; ATP luminescence; inhibition, % at 5.6 µM; 220,000 compounds, 1.1% hits; AID 1446;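 active = inhibition above the campaign mean plus 3 SD over all tested compounds, cut at about 24% in these data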;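 also: cytokine-independent growth of Ba/F3 cells driven by EpoR plus mutant JAK2; 0% = DMSO-treated cells and 100% = JAK inhibitor I control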
BaF3 parental: reduces parental Ba/F3 cell viability, JAK2V617F counter-screen; CellTiter-Glo ATP luminescence; inhibition, % at 5.6 µM; 220,000 compounds, 1.1% hits; AID 1486;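 active = inhibition above a per-campaign cutoff, the mean inhibition of all tested compounds plus 3 SD, cut at about 27% in these data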;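 also: 0% = DMSO wells and 100% = JAK Inhibitor I control wells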
* marks the source's active call; other numbers are inactive results. Rows were chosen to be rich in hits. Some 2.2% of all compounds tested hit in one or more screens of this group.

Screening C1CCCCCC(NCCN2CCNCC2)CCCCC1 returned IEC-6 cytotox 8.7, bCat nuc transl 10.9, Ba/F3 V617F tox 79.8* and BaF3 parental 41.8*.
O=C(COC(=O)c1cc(F)cc(F)c1)NCCCc1ccccc1 was read as IEC-6 cytotox -7.5.
`Cc1ccc2c(c1)c1c(n2CC(O)CNC2CCCCC2)CCCC1` (centres undefined) gave IEC-6 cytotox -4.1, APP 5UTR inh -5.3, bCat nuc transl 1.4, MT stabilize HCS 36.2*, Ba/F3 V617F tox 3.6 and BaF3 parental 9.6.
O=C(NCC1CCCO1)C(c1ccncc1)N(Cc1cccs1)C(=O)Cn1nnc(-c2ccc(F)cc2)n1 (centres undefined) was read as IEC-6 cytotox -2.9, APP 5UTR inh 48.0*, bCat nuc transl -1.3, MT stabilize HCS 2.9, Ba/F3 V617F tox -3.9 and BaF3 parental -1.0.
Screening O=C(NCC1CCCO1)C(c1ccc(F)cc1)N(Cc1ccc(F)cc1)C(=O)Cn1nnc(-c2cccs2)n1 (centres undefined) returned IEC-6 cytotox -2.7, APP 5UTR inh -10.0, bCat nuc transl 5.5, MT stabilize HCS 2.7, Ba/F3 V617F tox -1.1 and BaF3 parental 2.5.
Screening O=C(NC1CCCN(CCc2ccccc2)C1)C1CCCC1 (centres undefined) returned IEC-6 cytotox -1.7.
For CC1=C(Sc2nc3ccccc3[nH]2)C(=O)NC(C)(C)C1 the results were IEC-6 cytotox -4.6, APP 5UTR inh 47.9*, bCat nuc transl -0.3, MT stabilize HCS 1.8, Ba/F3 V617F tox -2.2 and BaF3 parental -1.4.
Screening Cc1ccc(-n2ncc3c2CCCC3NC(=O)c2ccoc2)cc1C (centres undefined) returned IEC-6 cytotox -6.6.
CN(Cc1c(C(=O)N/N=C/c2ccc(O)cc2)nnn1-c1nonc1N)c1ccccc1 was read as IEC-6 cytotox 9.0.
Screening COCCN1CCN(C(=O)c2cc(COc3ccc(F)cc3F)on2)CC1 returned IEC-6 cytotox -0.1.
Cc1ccc2nc(C3CCCN(C(=S)Nc4cccc(C)c4C)C3)[nH]c2c1 (centres undefined) was read as IEC-6 cytotox -3.4, APP 5UTR inh -5.2, bCat nuc transl -0.4, MT stabilize HCS 29.5*, Ba/F3 V617F tox -0.8 and BaF3 parental 7.2.
CC1(C)Cc2nc3sc4c(=O)n(CC(=O)NCc5ccccc5)cnc4c3cc2CO1 was read as IEC-6 cytotox -0.9, APP 5UTR inh -4.0, MT stabilize HCS 34.3*, Ba/F3 V617F tox -0.4 and BaF3 parental 2.4.
COc1cccc(NC(=O)CSc2nnnn2C2CCCCC2)c1 was read as IEC-6 cytotox 0.8.
CCOC(=O)c1c(C)c(C(=O)Nc2ccc(N(C)C)cc2)c(C)n1CC was read as IEC-6 cytotox 0.0, APP 5UTR inh -6.9, bCat nuc transl -4.3, MT stabilize HCS 13.5*, Ba/F3 V617F tox 1.2 and BaF3 parental 5.6.
Screening Cc1cc(NS(=O)(=O)c2ccccc2)c(C)c(Cl)c1O returned bCat nuc transl -9.9.
Screening O=C(Nc1nccs1)c1cn(-c2ccccc2)nc1-c1ccccc1 returned IEC-6 cytotox 4.4, APP 5UTR inh -1.4, MT stabilize HCS 34.0*, Ba/F3 V617F tox 5.7 and BaF3 parental 4.8.
`CCOc1ncccc1C(=O)N(CC)CC(=O)NCc1ccc(Cl)cc1` gave IEC-6 cytotox -2.7.
Cc1c(C(=O)O)sc2[nH]c(=O)n(Cc3ccccc3)c(=O)c12 was read as IEC-6 cytotox -9.6.
`CCCCn1c(N)c(N(CCOC)C(=O)C2CCN(S(=O)(=O)c3ccc(Cl)cc3)CC2)c(=O)[nH]c1=O` gave IEC-6 cytotox 3.2.
Screening COc1ccc(Br)cc1C(C[N+](=O)[O-])c1c(N)n(C)c(=O)n(C)c1=O (centres undefined) returned IEC-6 cytotox -1.7, bCat nuc transl 0.3, Ba/F3 V617F tox 66.2* and BaF3 parental 36.2*.
`CCn1c(C(=O)OC)cc2c1ccn2-c1ccc(F)cc1` gave IEC-6 cytotox 4.2, APP 5UTR inh -79.6, MT stabilize HCS 6.8, Ba/F3 V617F tox -2.0 and BaF3 parental 0.2.
Cc1ccc(-c2cc(C(=O)N/N=C/c3c(C)nn(-c4ccccc4)c3C)[nH]n2)cc1 was read as IEC-6 cytotox 3.5, APP 5UTR inh 94.9*, bCat nuc transl 101.7*, MT stabilize HCS 4.2, Ba/F3 V617F tox 1.3 and BaF3 parental 2.3.
COc1cccc2sc(Nc3nc(-c4cc5ccccc5oc4=O)cs3)nc12 was read as IEC-6 cytotox 5.5, APP 5UTR inh 91.3*, bCat nuc transl 121.7*, MT stabilize HCS 18.4*, Ba/F3 V617F tox -2.7 and BaF3 parental 1.8.
Cc1ccc2nc(NC(=O)c3ccccc3F)sc2c1 was read as IEC-6 cytotox 1.1.
Screening OC1(c2ccc(Cl)cc2)CCN(Cc2cn[nH]c2-c2ccccc2)CC1 returned IEC-6 cytotox 14.0, bCat nuc transl -3.9, Ba/F3 V617F tox 12.8 and BaF3 parental -1.4.
CC(=O)c1ccc(N(C(=O)CNC(=O)c2ccco2)C(C(=O)NC2CCCC2)c2ccncc2)cc1 (centres undefined) was read as IEC-6 cytotox -0.8.
Screening N#C/C(C(=O)NCCc1ccccc1)=C1/N=C(NC(=O)c2cccs2)c2ccccc21 returned IEC-6 cytotox 0.2, APP 5UTR inh -4.4, bCat nuc transl 48.7, MT stabilize HCS 11.7*, Ba/F3 V617F tox 4.3 and BaF3 parental 9.8.
CC(C)CCNC(=O)CCc1nnc(COc2ccccc2)o1 was read as IEC-6 cytotox -1.5, APP 5UTR inh -17.0, bCat nuc transl -0.3, MT stabilize HCS 1.4, Ba/F3 V617F tox 0.1 and BaF3 parental 80.8*.
Screening COc1cc(C(=O)N/N=C(\C)c2ccc3c(c2)OCO3)cc(OC)c1OC returned IEC-6 cytotox 89.2*, APP 5UTR inh 90.6*, bCat nuc transl 12.2, MT stabilize HCS 20.3*, Ba/F3 V617F tox 72.9* and BaF3 parental 72.0*.
`O=C1/C(=C/c2ccccc2)NC(=S)N1C(c1ccccc1)c1ccccc1` gave IEC-6 cytotox 1.7, APP 5UTR inh -13.1, bCat nuc transl 60.8*, MT stabilize HCS 35.8*, Ba/F3 V617F tox -3.4 and BaF3 parental 1.4.
Cc1ccc(-n2nc(C)c(NC(=O)CCl)c2C)cc1C was read as IEC-6 cytotox 1.6, APP 5UTR inh -27.3, bCat nuc transl 12.8, MT stabilize HCS 7.1, Ba/F3 V617F tox 5.0 and BaF3 parental 13.5.
`O=C(c1cc([N+](=O)[O-])ccc1N1CCCCC1)N1CCc2ccccc21` gave IEC-6 cytotox -3.4, APP 5UTR inh 41.7, bCat nuc transl 0.2, MT stabilize HCS 17.3*, Ba/F3 V617F tox 2.8 and BaF3 parental 7.3.
